Assay results published in ChEMBL document CHEMBL3351670, “Discovery of Tröger's base analogues as selective inhibitors against human breast cancer cell line: design, synthesis and cytotoxic evaluation” (Eur J Med Chem, 2014).
pIC50: −log10 of the molar value.

Key:
Format in all cases: functional, cell-based
[1] = system: MDA-MB-231; assay: Cytotoxicity against human MDA-MB-231 cells assessed as growth inhibition after 48 hrs by MTT assay; conditions: MDA-MB-231, 48 h
In short: (§1)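 MTT assay in triplicate. Cells were seeded at 10,000 cells/[…] per well in medium with 10% serum and allowed to adhere for 24 h in a humid 5% CO₂ chamber. After 48 h, MTT solution was added and cells were incubated 2 h more. Medium was then removed and DMSO added to dissolve the formazan. IC50 was taken as the concentration giving 50% growth inhibition.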

[2] = system: SK-N-SH; assay: Cytotoxicity against human SK-N-SH cells assessed as growth inhibition after 48 hrs by MTT assay; in short: as §1
[3] = system: A549; assay: Cytotoxicity against human A549 cells assessed as growth inhibition after 48 hrs by MTT assay; conditions: A549, 48 h; in short: as §1

In the case of COc1ccc2c(c1)CN1CN2Cc2cc(OC)ccc21, the pIC50 [1] was < 4.00, the pIC50 [2] was < 4.00 and the pIC50 [3] was < 4.00.

COc1ccc2c(c1)CN1c3ccc(OC)cc3CN2C1N(C)C was tested, and the pIC50 [1] was < 4.00, the pIC50 [2] was < 4.00 and the pIC50 [3] was < 4.00.

With COc1ccc2c(c1)CN1c3ccc(OC)cc3CN2C1N(C)c1ccc(C)cc1 the pIC50 [1] was 4.97, the pIC50 [2] was < 4.00 and the pIC50 [3] was < 4.00.

For COc1cc2c(cc1OC)N1Cc3cc(OC)c(OC)cc3N(C2)C1N(C)C, the pIC50 [1] was 4.11, the pIC50 [2] was < 4.00 and the pIC50 [3] was < 4.00.

In the case of COc1cc2c(cc1OC)N1Cc3cc(OC)c(OC)cc3N(C2)C1N(C)c1ccccc1, the pIC50 [1] was 4.06, the pIC50 [2] was < 4.00 and the pIC50 [3] was < 4.00.

With Cc1ccc2c(c1)CN1c3ccc(C)cc3CN2C1N(C)C the pIC50 [1] was 4.21, the pIC50 [2] was < 4.00 and the pIC50 [3] was < 4.00.

With Cc1ccc2c(c1)CN1c3ccc(C)cc3CN2C1N(C)c1ccccc1 the pIC50 [1] was 4.14, the pIC50 [2] was < 4.00 and the pIC50 [3] was < 4.00.

In the case of CN(C)C1N2Cc3cc(Br)ccc3N1Cc1cc(Br)ccc12, the pIC50 [1] was < 4.00, the pIC50 [2] was < 4.00 and the pIC50 [3] was < 4.00.

In the case of CN(c1ccccc1)C1N2Cc3cc(Br)ccc3N1Cc1cc(Br)ccc12, the pIC50 [1] was 4.84, the pIC50 [2] was < 4.00 and the pIC50 [3] was < 4.00.

With Cc1ccc(N(C)C2N3Cc4cc(Br)ccc4N2Cc2cc(Br)ccc23)cc1 the pIC50 [1] was < 4.00, the pIC50 [2] was < 4.00 and the pIC50 [3] was < 4.00.

With CC(C)c1ccc2c(c1)CN1c3ccc(C(C)C)cc3CN2C1N(C)C the pIC50 [1] was 4.24, the pIC50 [2] was < 4.00 and the pIC50 [3] was < 4.00.

For CN(C)C1N2Cc3ccccc3N1Cc1ccccc12, the pIC50 [1] was < 4.00, the pIC50 [2] was < 4.00 and the pIC50 [3] was < 4.00.

In the case of Cc1ccc2c(c1)CN1c3ccc(C)cc3CN2C1N1CCCCC1, the pIC50 [1] was 4.08, the pIC50 [2] was 4.91 and the pIC50 [3] was < 4.00.

For Cc1ccc2c(c1)CN1c3ccc(C)cc3CN2C1N1CCOCC1, the pIC50 [1] was < 4.00, the pIC50 [2] was < 4.00 and the pIC50 [3] was < 4.00.

Brc1ccc2c(c1)CN1c3ccc(Br)cc3CN2C1N1CCCCC1 was tested, and the pIC50 [1] was < 4.00, the pIC50 [2] was < 4.00 and the pIC50 [3] was < 4.00.

For Ic1ccc2c(c1)CN1c3ccc(I)cc3CN2C1N1CCOCC1, the pIC50 [1] was < 4.00, the pIC50 [2] was < 4.00 and the pIC50 [3] was < 4.00.

In the case of Ic1ccc2c(c1)CN1c3ccc(I)cc3CN2C1N1CCCCC1, the pIC50 [1] was < 4.00, the pIC50 [2] was < 4.00 and the pIC50 [3] was < 4.00.

c1cn(CCOc2ccc3c(c2)CN2CN3Cc3cc(OCCn4ccnc4)ccc32)cn1 showed a pIC50 [1] of 4.37.

With CN(C)C1N2Cc3cc(OCCn4ccnc4)ccc3N1Cc1cc(OCCn3ccnc3)ccc12 the pIC50 [1] was < 4.00.

In the case of c1ncn(CCOc2ccc3c(c2)CN2CN3Cc3cc(OCCn4cncn4)ccc32)n1, the pIC50 [1] was < 4.00.

With CN(C)C1N2Cc3cc(OCCn4cncn4)ccc3N1Cc1cc(OCCn3cncn3)ccc12 the pIC50 [1] was 4.39.

In the case of c1cc2c(cc1OCCN1CCOCC1)CN1CN2Cc2cc(OCCN3CCOCC3)ccc21, the pIC50 [1] was 5.37.

CN(C)C1N2Cc3cc(OCCN4CCOCC4)ccc3N1Cc1cc(OCCN3CCOCC3)ccc12 was tested, and the pIC50 [1] was 5.32.

CC(C)(C)OC(=O)N1CCN(CCOc2ccc3c(c2)CN2CN3Cc3cc(OCCN4CCN(C(=O)OC(C)(C)C)CC4)ccc32)CC1 gave a pIC50 [1] of 5.29.

With c1ccc(-n2nnnc2SCCOc2ccc3c(c2)CN2CN3Cc3cc(OCCSc4nnnn4-c4ccccc4)ccc32)cc1 the pIC50 [1] was < 4.00.

c1ccc(CC2CCN(CCOc3ccc4c(c3)CN3CN4Cc4cc(OCCN5CCC(Cc6ccccc6)CC5)ccc43)CC2)cc1 was tested, and the pIC50 [1] was 4.19.

Work on COc1ccccc1N1CCN(CCOc2ccc3c(c2)CN2CN3Cc3cc(OCCN4CCN(c5ccccc5OC)CC4)ccc32)CC1 yielded a pIC50 [1] of 5.24.

Fc1ccc(N2CCN(CCOc3ccc4c(c3)CN3CN4Cc4cc(OCCN5CCN(c6ccc(F)cc6)CC5)ccc43)CC2)cc1 gave a pIC50 [1] of 5.32.

In the case of Clc1ccc(C(c2ccccc2)N2CCN(CCOc3ccc4c(c3)CN3CN4Cc4cc(OCCN5CCN(C(c6ccccc6)c6ccc(Cl)cc6)CC5)ccc43)CC2)cc1 (racemic), the pIC50 [1] was 4.24.

Work on COc1cccc2c1C(=O)c1c(O)c3c(c(O)c1C2=O)C[C@@](O)(C(=O)CO)C[C@@H]3O[C@H]1C[C@H](N)[C@H](O)[C@H](C)O1 [DOXORUBICIN] yielded a pIC50 [1] of 5.22, a pIC50 [2] of 5.07 and a pIC50 [3] of 5.09.
